Compound activity as filed in PubChem BioAssay.
SENP8 block-1 – inhibitors of human SENP8 protease | Q96LD8 | recombinant SENP8, Nedd8 substrate fluorescence | inhibition, % at 20 µM | 360,000 compounds, 0.64% hits | AID 602440; in the data active = inhibition mostly above about 40%, no sharp cut-off; inactive = mostly below about 27%
Target sequence (Q96LD8 whole entry, looked up): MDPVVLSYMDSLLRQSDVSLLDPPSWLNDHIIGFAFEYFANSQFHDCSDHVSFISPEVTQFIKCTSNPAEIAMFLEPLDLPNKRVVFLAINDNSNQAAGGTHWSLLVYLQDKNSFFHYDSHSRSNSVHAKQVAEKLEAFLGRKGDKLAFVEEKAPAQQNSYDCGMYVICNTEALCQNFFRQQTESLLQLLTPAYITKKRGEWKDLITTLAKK
UBC13 polyUb – human UBC13 polyubiquitination inhibition. P61088. UBC13 polyubiquitin chain formation, TR-FRET. inhibition, % at 20 µM. 330,000 compounds, 0.47% hits. AID 485273; in the data active = inhibition above about 45%, passing the limit was not always enough
Target sequence (P61088 whole entry, looked up): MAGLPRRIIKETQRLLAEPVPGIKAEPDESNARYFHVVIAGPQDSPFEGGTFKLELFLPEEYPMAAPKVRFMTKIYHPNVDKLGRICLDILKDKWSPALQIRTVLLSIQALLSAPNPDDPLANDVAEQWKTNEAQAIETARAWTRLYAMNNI
SENP7 block – inhibitors of human SENP7 protease; 330,000 compounds, 1.5% hits; AID 434973; recombinant SENP7, Z-RLRGG-aminoluciferin luminescence, 40 min; inhibition, % at 5 µM;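 active = inhibition above about 50% at the single test dose, limit read from the data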;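 also: plate controls were DMSO with enzyme for no effect and no enzyme buffer wells for full effect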
Target sequence (Q9BQF6 706-1050 limits assumed): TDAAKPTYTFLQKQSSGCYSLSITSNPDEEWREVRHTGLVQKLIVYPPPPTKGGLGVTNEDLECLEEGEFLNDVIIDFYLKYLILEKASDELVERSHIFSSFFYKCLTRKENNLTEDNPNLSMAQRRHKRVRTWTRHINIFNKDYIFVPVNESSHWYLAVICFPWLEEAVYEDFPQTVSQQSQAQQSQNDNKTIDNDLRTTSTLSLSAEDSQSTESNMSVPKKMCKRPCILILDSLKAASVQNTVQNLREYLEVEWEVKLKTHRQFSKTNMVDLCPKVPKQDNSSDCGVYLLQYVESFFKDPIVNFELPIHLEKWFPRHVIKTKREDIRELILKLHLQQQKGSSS
Apaf1 inhib – human Apaf-1 inhibition; 330,000 compounds, 0.71% hits; reconstituted apoptosome caspase-3 activity, DEVD-Rh110 fluorescence; O14727; inhibition, % at 20 µM; active = inhibition of at least 40% at 20 µM;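 also: plate controls were DMSO wells for no effect and DEVD-CHO caspase inhibitor wells for full effect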
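Material: reconstituted apoptosome with Apaf-1, cytochrome c, caspase-9, procaspase-3, dATP. Technique: Rh110 fluorescence intensity. Buffer or medium: pH 7.5 Hepes buffer with CHAPS, BSA, DTT. Times: 30 min plus 50 min, RT.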
SENP8 block-2 – blocks the human protease SENP8; purified SENP8, Z-RLRGG-aminoluciferin cleavage, luminescence; inhibition, % at 10 µM; 330,000 compounds, 1.2% hits; AID 2540; in the data active = inhibition above about 50%
SENP6 inh – SENP6 protease inhibition. Recombinant SENP6 catalytic domain, aminoluciferin luminescence. inhibition, % at 10 µM. 330,000 compounds, 1.8% hits. AID 2599;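 active = inhibition above about 50% at the single tested dose, limit read from the data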;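 also: plate controls were DMSO wells with enzyme for no effect and DMSO wells lacking enzyme for full effect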
SENP8 confirm – human SENP8 inhibition, confirmed; shares compounds with SENP7 block; Recombinant SENP8, Z-RLRGG-aminoluciferin luminescence, 60 min; inhibition, % at 12.5 µM; 6,200 compounds, 40% hits;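 active = mean inhibition across replicates above about 50%, limit read from the data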
SENP6 conf – confirmation of human SENP6 protease inhibitors. shares compounds with SENP7 block. recombinant SENP6, Z-RLRGG-aminoluciferin luminescence. inhibition, % at 12.5 µM. 6,200 compounds, 58% hits. AID 488915
SENP7 confirm – human SENP7 inhibition, confirmed; shares compounds with SENP7 block; recombinant SENP7, Z-RLRGG-aminoluciferin luminescence, 40 min; inhibition, % at 12.5 µM; 6,200 compounds, 69% hits; AID 488917
Casp3 select – caspase-3 inhibition (SENP selectivity assay); 6,200 compounds, 60% hits; shares compounds with SENP7 block; inhibition, % at 12.5 µM; purified caspase-3, Z-DEVD-aminoluciferin luminescence, 60 min; AID 488918;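 active = mean inhibition above about 50%, limit read from the data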;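 also: plate controls were enzyme with DMSO for no effect and wells without caspase-3 for full effect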
Luc interf – luminescence interference (SENP counter-screen); shares compounds with SENP7 block; Pre-incubated SENP8/Z-RLRGG-aminoluciferin, luciferase luminescence interference; inhibition, % at 12.5 µM; 6,200 compounds, 39% hits;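 active = mean inhibition above about 50% when retested at one dose, limit read from the data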;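 also: plate controls were DMSO wells with completed reaction for no effect and substrate without enzyme for full effect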
Starred values were filed as active, the others as inactive; ? = inconclusive; . = not tested or not shown. In the library only some 3% were active in any assay of this set; here they are far more common.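 The calls were made as follows, unless noted: active = mean inhibition above about 50% in the one-dose retest (limit read from the data); inactive = the rest.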

SMILES	SENP8 block-1	UBC13 polyUb	SENP7 block	Apaf1 inhib	SENP8 block-2	SENP6 inh	SENP8 confirm	SENP6 conf	SENP7 confirm	Casp3 select	Luc interf
COc1cccc(C(=O)c2ccncc2C(=O)O)c1OC	18.1	.	.	.	.	.	.	.	.	.	.
Nc1ccc(-n2nc3ccccc3n2)cc1	-452.2	5.0	63.8*	5.4	37.5	41.3	36.3	56.5*	87.4*	60.2*	66.8*
CO[C@@H]1CN(C)C(=O)c2ccc(NS(=O)(=O)c3c(C)noc3C)cc2OC[C@@H](C)NC[C@@H]1C	12.3	.	.	.	.	.	.	.	.	.	.
COc1ccc(/C=N/Nc2nc3ccccc3o2)cc1O	-15.5	-10.5	72.6*	11.9	63.5*	45.3	84.4*	84.0*	96.9*	82.1*	82.2*
N/C(=N\OC(=O)c1ccc(Cl)cc1)c1cccnc1	24.5	-5.0	67.3*	11.4	35.7	72.0*	62.3*	59.0*	85.5*	82.7*	65.9*
CCOC(=O)c1c(S(=O)(=O)NCC(=O)Nc2cccc(C)c2)c(C)n(C)c1C	8.9	2.6	2.9	6.8	-5.5	0.6	.	.	.	.	.
O=c1oc2cc(O)c(Cl)cc2c2ccccc12	-89.1	?	11.4	-2.2	34.2	60.9*	50.2*	45.4	73.3*	67.9*	37.8
CCOc1ccc(N(C(=O)c2snc(C(N)=O)c2N)C(C)C(=O)NC2CCCCC2)cc1 (stereo not given)	-201.6	43.9	-0.2	8.0	-3.6	4.7	.	.	.	.	.
Clc1ccc(-c2nnc(-c3ccco3)o2)cc1	-188.4	3.2	72.6*	-2.3	51.8*	62.8*	35.9	41.4	59.1*	54.3*	0.3
CC1(C(=O)NS(=O)(=O)c2ccc(Cl)cc2)CCN1C(=O)CCC1CCCC1 (stereo not given)	24.2	.	.	.	.	.	.	.	.	.	.
O=C(O)CCCCCNS(=O)(=O)c1ccc(Cl)cc1	11.8	3.3	-5.0	-4.4	8.3	11.4	.	.	.	.	.
Cc1occc1C(=O)N/N=C/C=C/c1ccccc1	22.3	-22.6	54.8*	-0.9	43.3	58.4*	70.1*	68.3*	91.2*	86.2*	70.0*
O=C(N/N=C/c1ccc(OC(=O)c2ccccc2Br)cc1)c1ccccn1	-1.3	5.3	71.4*	-10.7	-8.8	-8.6	4.3	3.2	9.0	11.2	6.1
COc1cc(Br)c(/C=C/c2ccc3cccc(O)c3n2)cc1OC	-38.9	-7.6	5.4	13.5	-8.7	11.1	.	.	.	.	.
CSc1ccc(/C=C/c2ccc3cccc(O)c3n2)cc1	-282.4	-18.0	35.9	11.6	42.3	66.3*	64.6*	90.2*	99.8*	90.8*	53.3*
O=C(NCCCN1CCOCC1)c1sc2cc(Cl)ccc2c1Cl	11.8	-4.2	-5.3	6.5	-3.6	-24.0	.	.	.	.	.
O=C(NCCO)c1ccc(CSc2nc3ccccc3[nH]2)cc1	3.2	8.4	5.2	5.6	-2.6	-9.1	.	.	.	.	.
O=c1[nH]c2ccccc2nc1/C=C/c1ccc(O)cc1	-385.4	-5.3	92.1*	3.1	93.3*	93.0*	96.8*	97.6*	102.0*	91.9*	82.9*
COc1cccc(OCC(O)CN2CCC(CN3C(=O)c4cccc5cccc(c45)C3=O)CC2)c1 (stereo not given)	-175.1	26.3	-2.5	11.1	-7.0	17.4	.	.	.	.	.
COC(=O)C1=CN(c2ccc(OC)cc2)C(N)=C(C#N)C1c1ccccc1F (stereo not given)	-90.9	.	.	.	.	.	.	.	.	.	.
O=c1nc2c(-c3cccc(Br)c3)n[nH]n2c2ccccc12	-303.8	5.0	80.3*	8.3	91.7*	88.4*	37.9	44.8	23.9	61.2*	3.6
c1ccc(C2=NN(c3ccccc3)CC2)cc1	-450.5	4.7	58.5*	0.1	57.0*	5.7	12.7	23.9	32.5	40.0	36.7
O=c1oc2cc(O)ccc2cc1-c1ccccc1	-363.2	22.9	88.1*	6.6	91.0*	90.3*	94.0*	93.7*	99.3*	91.9*	92.1*
O=C(/C=C\Nc1ccccc1Br)c1ccc2c(c1)OCO2	-20.3	7.5	89.0*	3.8	86.4*	87.1*	84.2*	92.8*	97.8*	78.0*	8.5
O=C(NC1=NCCS1)c1ccc(OCC2CCCO2)cc1 (stereo not given)	-0.1	0.5	4.7	3.9	-0.2	-5.1	.	.	.	.	.
SMILES	SENP8 block-1	UBC13 polyUb	SENP7 block	Apaf1 inhib	SENP8 block-2	SENP6 inh	SENP8 confirm	SENP6 conf	SENP7 confirm	Casp3 select	Luc interf
CC(=O)/C=C1\OCc2cc(OCc3ccccc3)ccc21	19.8	.	.	.	.	.	.	.	.	.	.
CCNC(=O)COC(=O)c1ccc(-c2nc3ccccc3s2)s1	-388.2	13.7	98.7*	1.4	96.3*	96.5*	87.4*	95.6*	100.9*	92.6*	10.9
CCCCC(=O)N1CCN(c2nc3ccc(F)cc3s2)CC1	1.0	1.7	81.9*	8.7	72.6*	84.1*	77.8*	74.9*	94.6*	89.0*	48.7
CC(=O)c1sc(NC(=O)C2COc3ccccc3O2)nc1C (stereo not given)	-45.5	4.2	18.9	-2.3	28.7	52.0*	20.4	24.0	62.1*	62.2*	51.2*
O=c1c2ccccc2sn1-c1ccc(Cl)cc1	8.9	.	.	.	.	.	.	.	.	.	.
COc1ccc2[nH]c3c(c2c1)CCNC3=O	-451.1	8.2	-2.0	1.2	3.5	-12.5	.	.	.	.	.
C#CCOCCOCCOCCNc1nc(N2CCN(C(=O)[C@H](CCC(=O)O)n3cc(C(N)[C@H](C)CC)nn3)CC2)nc(N2CCN(C(=O)[C@H](Cc3cc4ccccc4[nH]3)n3cc(C(N)[C@H](C)CC)nn3)CC2)n1 (stereo not given in full)	.	6.6	-1.9	-6.4	2.7	3.1	.	.	.	.	.
c1ccc(Nc2nc(-c3cccnc3)cs2)nc1	3.7	7.0	81.3*	5.0	54.5*	88.0*	16.7	35.0	87.5*	78.7*	16.4
CC1(c2nnnn2-c2ccc3c(c2)OCCO3)CCC(=O)N1CCc1ccccc1F (stereo not given)	8.6	.	.	.	.	.	.	.	.	.	.
Cc1cc(C)cc(NC(=S)Nc2cccc3ccccc23)c1	-391.3	-0.3	25.6	32.0	59.1*	70.6*	-3.0	2.3	0.8	5.9	7.4
C/C(=N\NC(=O)c1ccccc1O)c1ccc(NC(=O)c2ccccc2)cc1	-138.5	-6.2	-10.3	-10.3	2.6	5.1	.	.	.	.	.
O=C1CC(c2ccc(F)cc2)CC(O)=C1C1NCCc2ccccc21 (stereo not given)	24.0	5.3	0.5	-2.0	-4.4	-4.6	.	.	.	.	.
Nc1nn(-c2ccccc2)c(N)c1N=Nc1ccc2c(c1)OCO2	40.0	-32.7	28.9	1.9	9.4	61.8*	39.9	41.4	76.2*	44.9	60.7*
